Assay outcomes deposited in PubChem BioAssay by several laboratories.
STAT1 inh = STAT1 signaling inhibitors, primary screen, cell-based, HTS, luciferase reporter; NIH 3T3 STAT1-luciferase reporter, IFN-gamma, luminescence; inhibition, % at 5.5 µM; hit rate 0.35% among 200,000;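 active means inhibition above a set limit, the mean inhibition across all tested compounds plus 3 SD, cut at about 34% in these data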;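 further: 0% = IFN-gamma with DMSO and 100% = IFN-gamma with 300 µM nifuroxazide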
STAT1 act-1 = STAT1 signaling activators, primary screen, cell-based, HTS, luciferase reporter; NIH 3T3 STAT1-luciferase reporter, IFN-gamma, luminescence; 100% = IFN-gamma alone, no compound; activation (% of control), % at 5.5 µM; hit rate 2.6% among 200,000;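 active means activation above the screen-wide mean activation plus 3 SD, cut at about 130% in these data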;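 further: raw ratio to IFN-gamma control signal so 100% means no change and 0% no light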
NF-kB neuron act = activators of NF-kB expression in neurons, primary screen, cell-based, HTS. hit rate 1.6% among 190,000. human neuronal cells, NF-kB reporter expression; hits give high values. fold change at 12.5 µM; in the data active means fold change above about 3.3
APP 5'UTR act = activators of APP 5'UTR luciferase reporter, primary screen, SH-SY5Y cells; SH-SY5Y APP 5'UTR luciferase reporter, luminescence; zero percent = DMSO vehicle wells; activation, % at 2 µM; hit rate 1% among 190,000; AID 1276, 2008;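 active means activation above a set limit, based on mean plus 3 SD of controls, cut at about 140% in these data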
STAT3 inh = IL-6 driven STAT3 reporter inhibitors, primary screen, U3A cells, luciferase, luminescence, MLSCN library; IL-6 STAT3-luciferase reporter; host cell line lacks STAT1; inhibition, % at 5.5 µM; hit rate 0.89% among 190,000; AID 862, 2007;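 active means inhibition above the mean inhibition across all screened compounds plus 3 SD, cut at about 44% in these data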;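 further: 0% = DMSO only wells and 100% = 100 µM nifuroxazide control wells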
STAT3 act-1 = IL-6 driven STAT3 reporter potentiators, primary screen, U3A cells, luciferase, luminescence, MLSCN library; AID 871, 2007; activation (% of control), % at 5.6 µM; IL-6 STAT3-luciferase reporter; 100% = signal with IL-6 EC80 alone; hit rate 0.91% among 190,000;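 active means activation above the screen-wide mean of compound activation plus 3 SD, cut at about 130% in these data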;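 further: 0% = background luminescence of wells with medium and substrate only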
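Assay system – human STAT1-deficient U3A cells with stable STAT3-luciferase reporter · Also added – IL-6 (33 ng/mL) · Schedule – compound 1 h, then IL-6 6 h at 37 °C · Technique – reporter luminescence signal · Evaluation – % activation versus median of IL-6-stimulated wells · Benchmarks – IL-6-only wells as 100% reference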
STAT3 act-2 = STAT3 reporter potentiators, retest of hits, confirmation, U3A cells, luciferase, luminescence; hit rate 64% among 1,200; IL-6 potentiation; U3A cells lack STAT1; 100 means same as IL-6 alone; shares compounds with STAT3 act-1; potentiation (% of control), % at 5.7 µM;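 active means percent activation of the STAT3 luciferase reporter above a set limit taken from the earlier primary screen, cut at about 130% in these data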;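 further: 0% = background signal of medium plus substrate and 100% = median of IL-6 with DMSO wells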
NFkB act STAT3ct = NF-kB reporter activators in human cells, counter-screen for STAT3 activator project; hit rate 11% among 1,200; activation (% of control), % at 5.7 µM; NF-kappaB reporter activation; shares compounds with STAT3 act-1; in the data active means activation above about 120%;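 further: reporter induced by TNF-alpha stimulation; 100% = median of stimulated DMSO wells and 0% = no signal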
STAT1 act-2 = STAT1 reporter activators, IFN-gamma induced, counter-screen for STAT3 activator project, cell-based, NIH 3T3, luciferase luminescence; hit rate 13% among 1,200; AID 1318, 2008; NIH 3T3 STAT1-luciferase reporter; activation (% of control), % at 5.7 µM; shares compounds with STAT3 act-1;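 active means activation above the solvent-only control well mean plus 3 SD, set per screening run, cut at about 120% in these data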;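 further: 100% = IFN-gamma with DMSO median signal so 100% means no change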
* hit, by the source's call; · = no result shown. In the library only some 5.1% were active in any assay of this set; here they are far more common.

SMILES	STAT1 inh	STAT1 act-1	NF-kB neuron act	APP 5'UTR act	STAT3 inh	STAT3 act-1	STAT3 act-2	NFkB act STAT3ct	STAT1 act-2
O=C1/C(=C\c2ccco2)SC(=S)N1Cc1ccccc1	7	94	1.1	10	-66	168*	157*	100	98
CC(=O)N1N=C(c2ccccc2O)OC1(C)CC(=O)Nc1ccccc1 (stereo not drawn)	1	99	0.88	2	-46	139*	140*	99	97
C=CCNC(=S)NNC(=O)COc1ccc(Cl)cc1Cl	0	100	1.1	20	6	99	·	·	·
COC(=O)c1cccc(C(=O)Nc2cnc3ccccc3c2)n1	-11	110	0.87	0	-93	183*	162*	112	122*
Cc1cccc(C2c3[nH]c4ccccc4c3CCN2Cc2cccn2-c2ncccn2)c1 (stereo not drawn)	4	95	1.1	16	-54	149*	156*	106	98
O=C(COc1ccc(Cl)cc1Br)N1CCN(c2ccccc2)CC1	0	100	1.1	14	15	95	·	·	·
Cc1ccc(-n2[nH]c(C)c(/C=C3/C=Nc4ccccc43)c2=O)cc1C	1	99	1.3	-11	-54	149*	138*	109	111
N#C/C(=C(/O)COC(=O)CCc1ccc(S(=O)(=O)N2CCOCC2)cc1)c1nc2ccccc2[nH]1	16	86	2.6	8	-55	149*	144*	102	86
Cc1cc(N2CCC(C)CC2)n2nc(C)c(-c3ccccc3)c2n1	2	98	1.1	-4	-6	107	·	·	·
N/C(CCCN1CCCCC1)=N/O	3	97	0.86	1	8	96	·	·	·
Cn1c(SCC(=O)Nc2ccc3cn[nH]c3c2)nnc1-c1cccs1	-1	99	1	-17	-70	162*	149*	106	99
CCC1CCCCN1CC(=O)Nc1cc(OC)c(OC)cc1C#N (stereo not drawn)	0	100	1.1	-3	8	95	·	·	·
CCCN(CCO)CCCc1ccccc1	-11	110	1.1	-15	5	101	·	·	·
CCN(CC)P(=O)(Nc1ccc(C)cc1Br)c1ccc(N(C)C)cc1NC(=O)c1ccco1 (stereo not drawn)	-4	103	0.65	8	-58	150*	144*	103	111
COc1ccccc1C(=O)Nc1nc(-c2ccc3c(c2)OCCO3)cs1	-6	105	1	1	28	80	·	·	·
Cc1ccc(NC(=O)C(=O)NNC(=O)c2cccs2)cc1	-13	114	1.4	14	9	96	·	·	·
CCCCn1c(N)c(N(CCC(C)C)C(=O)COC(=O)c2ccco2)c(=O)[nH]c1=O	3	98	1	3	4	101	·	·	·
COCCNc1oc(-c2ccc(C)cc2)nc1C#N	-32	123	3	3	-7	107	·	·	·
O=C(NCCN1C(=O)S/C(=C\c2ccc(F)cc2)C1=O)C1CCN(S(=O)(=O)c2cccs2)CC1	5	96	1	-9	-1	99	·	·	·
C/C(=C\C(=O)N1CCc2ccccc21)C(=O)O	6	94	1.1	-11	-13	118	·	·	·
Nc1n[nH]c2ccccc12	1	98	1.5	-15	-44	136*	141*	101	97
Cc1cccc(C2c3[nH]c4ccccc4c3CCN2C(=O)Cc2n[nH]c(C)n2)n1 (stereo not drawn)	7	91	0.92	14	-35	137*	139*	100	93
O=C(Cc1c[nH]c2ccccc12)NCc1ccc2c(c1)OCO2	-12	111	1.2	8	-40	138*	137*	100	99
Oc1c(Cl)cc(Cl)cc1C1=NNC(c2ccc(Cl)cc2)C1 (stereo not drawn)	-1	100	1	48	-40	152*	147*	107	98
NC(=O)CSc1nnc(-c2ccc3c(c2)OCO3)o1	-14	113	2.4	94	9	93	·	·	·
SMILES	STAT1 inh	STAT1 act-1	NF-kB neuron act	APP 5'UTR act	STAT3 inh	STAT3 act-1	STAT3 act-2	NFkB act STAT3ct	STAT1 act-2
CC(C(=O)N1CCc2ccccc21)N1CCc2ccccc2C1 (stereo not drawn)	6	94	1	11	-47	146*	119	103	102
CCCOc1ccc(-c2nc(OC)c3ccccc3n2)cc1	-7	106	1.7	0	-42	142*	152*	105	100
Cc1cc(C)n2nc(Nc3ccccc3)cc2n1	18	83	2	27	-62	157*	168*	112	105
Cc1nc2nc(-c3ccccc3)nn2c(C)c1Cl	-15	114	·	-14	-92	179*	169*	126*	138*
COCCSc1ccccc1C(=O)NCCc1ccccc1	3	97	0.97	-7	-48	138*	149*	106	97
CN(CCCNC(=O)Cn1cccc1C(=O)c1ccccc1)C1CCCCC1	-1	100	1.3	5	12	100	·	·	·
Nc1cc(-c2ccc(Br)cc2)[nH]n1	-5	104	1	15	-9	111	·	·	·
CCOC(=O)c1c(C)c(C(=O)Nc2ccc3c(c2)OCO3)c(C)n1C	-5	104	1.2	18	3	102	·	·	·
Cc1c(NC(=O)COC(=O)c2cc3c4ccccc4n(C)c3s2)c(=O)n(-c2ccccc2)n1C	4	97	0.77	16	-68	158*	136*	102	96
N/C(=N\OC(=O)CCCOc1ccc(Cl)cc1Cl)c1ccncc1	-7	104	1.1	-1	8	97	·	·	·
Cc1cc(-c2ccc(Br)s2)nc(-n2cccc2)n1	2	95	1.3	12	-38	136*	130	99	86
Oc1cccc(C2c3[nH]c4ccccc4c3CCN2Cc2ccc3c(c2)CCO3)c1 (stereo not drawn)	12	87	0.9	2	-44	141*	142*	104	94
c1ccc(CSc2nnc(-c3ccncc3)o2)cc1	-21	120	1.1	1	9	92	·	·	·
